Test results taken from article PMC3640342 (Pharmaceutical research, 2013).
“And” between values parts separate entries of the source, which are not always exact repeats. Equal entries are not always repeated. Where two headings read alike, the source gives them in different places.

Experiments:
[1] = tested on: PrP^Sc levels in ScN2a-cl3 cells; test: cells; type: cell-based, mouse
[2] = Solubility at pH 2, pH 7.4 and in FaSSIF; type: physicochemical; conditions: pH 7.4 (phosphate) buffer, room temperature overnight
[3] = Media solubility; type: physicochemical; conditions: media used in the cell-based assays, 10% FBS
[4] = tested on: mouse liver microsomes; test: Hepatic microsomal stability, mouse; type: in vitro ADME; conditions: 1 μM
How it was run: (§1)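 Liver microsomes from mouse, rat or human (~0.5 mg/mL final) were incubated at 37°C with test compound at 1 μM final (0.6% ACN, 0.01% DMSO) in PBS pH 7.4 ± 0.05% PS80, with 1 mM NADPH or PBS.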

[5] = tested on: rat liver microsomes; test: Hepatic microsomal stability, rat; type: in vitro ADME; conditions: 1 μM
How it was run: as §1

[6] = tested on: human liver microsomes; test: Hepatic microsomal stability, human; type: in vitro ADME; conditions: 1 μM
How it was run: as §1

[7] = Single-dose IV PK at 1 mg/kg; type: in vivo, FVB mice; conditions: IV 1 mg/kg, plasma
How it was run: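 Female FVB mice (~25 g) received 1 mg/kg by tail-vein injection in 10% DMSO in PEG400/water (1:1), 10% DMSO, or 10% ethanol in PEG400/water (1:1). Two mice per time point were killed by CO2 at 5 min and 0.25, 0.5, 1, 2, 4 and 6 h, and heparinized plasma was collected. After protein precipitation, samples were assayed by LC/MS/MS, and parameters came from noncompartmental sparse-sampling analysis.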

[8] = Single-dose oral gavage PK at 10 mg/kg; type: in vivo, FVB mice; conditions: for AUClast / Cmax: mean ± SD, n = 2
How it was run: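 Female FVB mice (~25 g) were dosed at 10 mg/kg by oral gavage in 20% propylene glycol, 5% ethanol, 5% labrosol and 70% PEG400. Two mice per time point were killed by CO2 at 0.25, 0.5, 1, 2, 4, 6 and 24 h. Heparinized plasma and brain (diluted five-fold in water, homogenized) were assayed by LC/MS/MS.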

[9] = tested on: mouse plasma; conditions: 1 μM
[10] = tested on: human plasma; conditions: human plasma, 1 μM
[11] = mouse brain homogenate, 1 μM, corrected for dilution
[12] = cell-culture media with 10% FBS, 1 μM
[13] = tested on: human, mouse, rat, and dog liver microsomes; conditions: 10 μM, LC/MS/MS
[14] = tested on: human liver microsomes; conditions: for Measured Conc.: 60 min
[15] = target: CYP2C19 (Homo sapiens, UniProt P33261); conditions: NADPH + N-3-B
Sequence of CYP2C19 (Homo sapiens, UniProt P33261) (P33261 whole entry): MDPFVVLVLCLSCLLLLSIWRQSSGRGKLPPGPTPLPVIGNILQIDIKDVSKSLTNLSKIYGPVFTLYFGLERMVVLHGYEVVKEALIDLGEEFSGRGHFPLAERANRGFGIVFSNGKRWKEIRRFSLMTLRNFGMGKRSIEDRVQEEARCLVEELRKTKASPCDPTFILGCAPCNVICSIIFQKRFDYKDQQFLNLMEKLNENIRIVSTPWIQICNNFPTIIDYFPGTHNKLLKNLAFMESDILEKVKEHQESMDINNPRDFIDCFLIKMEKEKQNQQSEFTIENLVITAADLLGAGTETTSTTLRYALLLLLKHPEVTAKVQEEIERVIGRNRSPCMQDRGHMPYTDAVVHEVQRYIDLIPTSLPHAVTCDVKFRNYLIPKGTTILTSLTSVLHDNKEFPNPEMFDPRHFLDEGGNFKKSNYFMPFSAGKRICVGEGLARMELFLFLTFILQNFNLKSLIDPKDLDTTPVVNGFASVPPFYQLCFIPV

[16] = tested on: CYP2C19; conditions: NADPH + N-3-B
[17] = target: CYP2D6 (Homo sapiens, UniProt P10635); test: CYP phenotyping in human liver microsomes, quinidine; conditions: NADPH + Quinidine
Sequence of CYP2D6 (P10635 whole entry): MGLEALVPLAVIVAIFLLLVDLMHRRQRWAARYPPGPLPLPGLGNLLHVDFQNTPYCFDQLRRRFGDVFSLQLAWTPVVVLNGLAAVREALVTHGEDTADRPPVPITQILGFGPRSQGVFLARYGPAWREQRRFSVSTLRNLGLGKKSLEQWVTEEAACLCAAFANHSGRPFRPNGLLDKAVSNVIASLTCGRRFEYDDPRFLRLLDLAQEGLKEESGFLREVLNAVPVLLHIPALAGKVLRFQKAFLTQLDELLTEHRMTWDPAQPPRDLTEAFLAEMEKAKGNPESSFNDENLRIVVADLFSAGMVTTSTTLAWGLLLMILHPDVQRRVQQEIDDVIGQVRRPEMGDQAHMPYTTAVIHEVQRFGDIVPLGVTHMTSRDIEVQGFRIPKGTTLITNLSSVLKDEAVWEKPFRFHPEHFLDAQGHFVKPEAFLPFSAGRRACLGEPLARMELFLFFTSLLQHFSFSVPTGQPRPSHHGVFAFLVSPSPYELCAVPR

[18] = target: T1, CYP1A2 (Homo sapiens, UniProt P05177); test: CYP phenotyping in human liver microsomes, furafylline; conditions: NADPH + Furafylline
T1 sequence (P05177 1-516): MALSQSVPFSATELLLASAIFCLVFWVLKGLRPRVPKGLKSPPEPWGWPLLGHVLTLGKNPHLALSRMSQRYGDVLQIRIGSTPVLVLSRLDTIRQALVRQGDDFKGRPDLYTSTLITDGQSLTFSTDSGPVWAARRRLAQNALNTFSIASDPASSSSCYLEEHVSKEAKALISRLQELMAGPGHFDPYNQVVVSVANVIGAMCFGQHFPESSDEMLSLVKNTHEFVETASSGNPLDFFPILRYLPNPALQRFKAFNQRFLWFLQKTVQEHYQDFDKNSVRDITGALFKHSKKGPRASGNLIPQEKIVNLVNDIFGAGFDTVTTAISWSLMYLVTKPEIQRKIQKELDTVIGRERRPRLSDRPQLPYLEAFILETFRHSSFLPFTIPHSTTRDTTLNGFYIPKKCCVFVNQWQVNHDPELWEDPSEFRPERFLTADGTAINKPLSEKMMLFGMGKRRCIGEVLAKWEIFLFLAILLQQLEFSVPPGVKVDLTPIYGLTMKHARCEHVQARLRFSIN

[19] = target: CYP3A4 (Homo sapiens, UniProt P08684); test: CYP phenotyping in human liver microsomes, ketoconazole; conditions: NADPH + Ketoconazole
Sequence of CYP3A4 (P08684 whole entry): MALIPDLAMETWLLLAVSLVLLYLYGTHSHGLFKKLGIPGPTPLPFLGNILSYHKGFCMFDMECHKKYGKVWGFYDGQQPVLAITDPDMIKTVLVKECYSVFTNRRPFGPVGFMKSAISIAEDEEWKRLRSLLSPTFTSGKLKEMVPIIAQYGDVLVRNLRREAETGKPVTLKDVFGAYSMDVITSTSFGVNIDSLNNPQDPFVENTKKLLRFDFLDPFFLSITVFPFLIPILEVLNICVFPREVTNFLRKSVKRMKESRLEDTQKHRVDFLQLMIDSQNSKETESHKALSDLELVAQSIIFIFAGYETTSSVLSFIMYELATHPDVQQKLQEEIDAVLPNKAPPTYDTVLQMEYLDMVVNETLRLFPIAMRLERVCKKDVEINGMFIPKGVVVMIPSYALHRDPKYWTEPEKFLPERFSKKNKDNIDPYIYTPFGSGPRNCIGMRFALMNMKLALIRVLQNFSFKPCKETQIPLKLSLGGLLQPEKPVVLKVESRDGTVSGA

[20] = target: CYP2C9 (Homo sapiens, UniProt P11712); test: CYP phenotyping in human liver microsomes, sulfaphenazole; conditions: NADPH + Sulphaphenazol
Sequence of CYP2C9 (P11712 whole entry): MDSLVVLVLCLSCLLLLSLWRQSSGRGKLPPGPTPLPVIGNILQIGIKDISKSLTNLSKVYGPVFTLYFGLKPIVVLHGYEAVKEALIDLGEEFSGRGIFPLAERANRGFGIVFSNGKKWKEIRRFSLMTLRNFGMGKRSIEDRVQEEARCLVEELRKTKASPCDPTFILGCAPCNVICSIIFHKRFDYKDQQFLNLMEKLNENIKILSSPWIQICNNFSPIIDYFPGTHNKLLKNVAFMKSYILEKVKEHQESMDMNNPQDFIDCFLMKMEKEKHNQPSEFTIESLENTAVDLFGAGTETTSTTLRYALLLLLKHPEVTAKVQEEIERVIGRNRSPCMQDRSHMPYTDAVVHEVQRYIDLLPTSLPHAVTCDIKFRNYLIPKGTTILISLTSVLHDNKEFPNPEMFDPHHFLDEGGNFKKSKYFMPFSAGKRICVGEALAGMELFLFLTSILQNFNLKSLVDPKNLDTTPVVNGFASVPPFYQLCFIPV

[21] = irreversible incubation condition, maximum metabolism, NADPH/No Inhibitor
[22] = reversible incubation condition, maximum metabolism, NADPH/No Inhibitor
[23] = reversible incubation condition, 1 μM, 60 min

Cc1ccc(Nc2nc(-c3ccc(-c4ccccc4)cc3)cs2)nc1 [IND24]
EC50 [1]: 1270 nM
EC50 ([1]; read-out: EC50, unbound compound): 325 nM
Solubility pH 7.4 [2]: <1 μM
Solubility Media [3]: >250 µM
% remaining after a 60-min incubation [4]: 89%
t1/2 ([4]; NADPH): > 1 h
% remaining after a 60-min incubation [5]: 90%
t1/2 ([5]; NADPH): > 1 h
% remaining after a 60-min incubation [6]: 105%
t1/2 ([6]; NADPH): > 1 h
tmax [7]: 4.98 min
CL ([7]; female FVB mice): 15.3 mL/min/kg
Vss ([7]; female FVB mice): 2.46 L/kg
AUClast ([7]; mean ± SD, n = 2): 2.78 ± 1.09 µM·h
Cmax ([7]; mean ± SD, n = 2): 2490 ± 2650 nM
t1/2 ([7]; 1 mg/kg): 2.16 h
%F (absolute oral bioavailability) ([8]; PO 10 mg/kg vs IV 1 mg/kg, plasma): 40% and 40.3%
tmax ([8]; PO 10 mg/kg, brain): 4 h
AUClast ([8]; PO 10 mg/kg, brain): 29.1 ± 1.24 µM·h
Cmax ([8]; PO 10 mg/kg, brain): 2450 ± 740 nM
t1/2 ([8]; PO 10 mg/kg, plasma): 4.65 h
tmax ([8]; PO 10 mg/kg, plasma): 2 h
AUClast ([8]; PO 10 mg/kg, plasma): 11.2 ± 1.31 µM·h
Cmax ([8]; PO 10 mg/kg, plasma): 1660 ± 110 nM
Unbound (%) [9]: 6.6% and 6.63±1.55%
Unbound (%) [10]: 4.9% and 4.91±1.03%
Unbound (%) [11]: 8% and 8.20±0.35%
Unbound (%) [12]: 26% and 25.7±4.93%
Metabolites observed [13]: metabolites M1–M3 and M5 were observed in all of the microsomal assays while M4 was only observed in the dog liver microsomal incubation
Metabolism in HLM incubations ([14]; 1 μM, human liver microsomes): very little metabolism
Disappearance % [14, 21]: 0 (−18) %
Disappearance % Δ [14, 21]: 0%
Measured Conc. ([14]; irreversible incubation condition, maximum metabolism, NADPH/No Inhibitor, 1 μM): 0.733 µM
Measured Conc. ([14]; irreversible incubation condition, negative control, No NADPH/No Inhibitor, 1 μM): 0.622 µM
Disappearance % [14, 22]: 0%
Disappearance % Δ [14, 22]: 0%
Measured Conc. ([14]; reversible incubation condition, maximum metabolism, NADPH/No Inhibitor, 1 μM): 0.655 µM
Disappearance % ([14]; reversible incubation condition, negative control, No NADPH/No Inhibitor): 0%
Measured Conc. ([14]; reversible incubation condition, negative control, No NADPH/No Inhibitor, 1 μM): 0.654 µM
CYP? (involvement of CYP2C19) [15]: Unlikely (unlikely for values <5)
Disappearance % Δ [15]: 0 (−18) %
Disappearance % [16]: 18%
Measured Conc. [16, 23]: 0.537 µM
CYP? (involvement of CYP2D6) [17]: Unlikely (unlikely for values <5)
Disappearance % [17]: 15%
Disappearance % Δ [17]: 0 (−15) %
Measured Conc. [17, 23]: 0.555 µM
Disappearance % [18]: 0 (−23) %
Disappearance % Δ [18]: 0%
Measured Conc. ([18]; irreversible incubation condition, 1 μM, 60 min): 0.766 µM
CYP? (involvement of CYP3A4) [19]: Unlikely (unlikely for values <5)
Disappearance % [19]: 15%
Disappearance % Δ [19]: 0 (−15) %
Measured Conc. [19, 23]: 0.557 µM
CYP? (involvement of CYP2C9) [20]: Unlikely (unlikely for values <5)
Disappearance % [20]: 14%
Disappearance % Δ [20]: 0 (−14) %
Measured Conc. [20, 23]: 0.566 µM
